These results are taken from ChEMBL document CHEMBL1649376 (Eur J Med Chem, 2011).

Data set [1] is described as follows: Chemical stability of the compound in acidic medium at pH 1 after 6 hrs by RP-HPLC analysis. The data set is classed as physicochemical. The following applies: buffer, pH 1, 6 h. Summed up: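 Compound added from 10 mM methanol stock into 0.1 M HCl (pH 1) at 37 °C, final 100 µM; held at 37.0 ± 0.5 °C and analysed by RP-HPLC every 30 min for unchanged compound and oxime product; triplicate incubations; C8 column, methanol/water with 0.1% TFA.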

Data set [2] can be described thus: Chemical stability of the compound in basic medium assessed as half life at pH 10 after 6 hrs by RP-HPLC analysis. In kind it is physicochemical. Summed up:
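Run in 0.1 M phosphate buffer, pH 10, at 37.0 ± 0.5 °C, compound 100 µM final (from 10 mM methanol stock); RP-HPLC every 30 min quantifying parent and oxime; ring opening treated as first-order for half-life; triplicate incubations.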

The nature of data set [3]: Chemical stability of the compound in phosphate buffer at pH 7.4 assessed as half life at 100 uM after 30 mins by RP-HPLC analysis. In kind it is physicochemical. Summed up:
(§1)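 10 mM methanol stock diluted into 50 mM phosphate buffer pH 7.4 prewarmed to 37 °C, final 100 µM; maintained at 37.0 ± 0.5 °C, sampled every 30 min by RP-HPLC (C8, methanol/water 0.1% TFA) for parent loss and oxime formation; first-order kinetics for t1/2; triplicate.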

Data set [4] in a line: Dissociation constant, pKa of the compound by potentiometric titration. The data set is classed as physicochemical. Summed up:
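Potentiometric titration under N2 at 25.0 ± 0.1 °C; about 1 mM compound in at least five water–methanol mixtures (24-58 wt% MeOH), ionic strength 0.15 M KCl, acidified to pH 1.8 with 0.5 N HCl, titrated with 0.5 N KOH to pH 10.5; aqueous pKa by Yasuda-Shedlovsky extrapolation to zero cosolvent.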

In data set [5] the target is Dihydroorotate dehydrogenase (quinone), mitochondrial (Rattus norvegicus, UniProt Q63707). The data set is described as follows: Inhibition of DHODH in Wistar rat liver homogenates by DCIP reduction assay. The data set is classed as tissue-based.
Data set [6] is described as follows: Chemical stability of the compound in phosphate buffer at pH 7.4 assessed as unchanged compound level at 100 uM after 24 hrs by RP-HPLC analysis. In kind it is physicochemical. The following applies: read-out: Stability. The essentials:
as §1

Sequence of Dihydroorotate dehydrogenase (quinone), mitochondrial (Q63707 whole entry): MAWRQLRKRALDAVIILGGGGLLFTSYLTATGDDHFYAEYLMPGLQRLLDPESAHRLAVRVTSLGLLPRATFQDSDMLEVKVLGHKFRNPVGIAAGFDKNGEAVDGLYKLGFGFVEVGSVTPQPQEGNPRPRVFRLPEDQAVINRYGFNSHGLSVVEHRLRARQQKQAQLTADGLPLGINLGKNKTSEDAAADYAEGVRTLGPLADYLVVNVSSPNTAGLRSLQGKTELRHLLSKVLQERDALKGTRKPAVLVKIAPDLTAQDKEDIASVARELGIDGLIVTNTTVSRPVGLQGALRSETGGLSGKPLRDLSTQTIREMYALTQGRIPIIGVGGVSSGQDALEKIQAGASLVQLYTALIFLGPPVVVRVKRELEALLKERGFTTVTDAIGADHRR

As to `O=C(Nc1ccc(C(F)(F)F)cc1)c1cnon1`, the Stability result in data set [1] is “Stable”. For the same compound, in data set [2], the half-life was less than 0.0167 h. Moreover, in data set [3], the half-life at 100 µM was 1.38 h.

As to `O=C(Nc1cccc(C(F)(F)F)c1)c1cnon1`, in data set [3], the half-life at 100 µM came to 1.68 h.

As for `O=C(Nc1cc(C(F)(F)F)cc(C(F)(F)F)c1)c1cnon1`, in data set [3], the half-life at 100 µM was determined as 1.52 h.

On to `O=C(Nc1ccc(F)cc1)c1cnon1`, for which the half-life at 100 µM in data set [3] was 1.48 h.

As for `O=C(Nc1cccc(F)c1)c1cnon1`, in data set [3], the half-life at 100 µM is 1.81 h.

`O=C(Nc1ccccc1F)c1cnon1`: the half-life at 100 µM in data set [3] stood at 1.7 h.

On to `O=C(Nc1cc(F)cc(F)c1)c1cnon1`, for which the half-life at 100 µM in data set [3] came to 1.53 h.

As to `O=C(Nc1ccc([N+](=O)[O-])cc1)c1cnon1`, the half-life at 100 µM in data set [3] was 1.15 h.

For `O=C(Nc1ccccc1)c1cnon1`, the half-life at 100 µM in data set [3] was 2.06 h.

In the case of `Cc1ccc(NC(=O)c2cnon2)cc1`, the half-life at 100 µM in data set [3] worked out at 1.89 h.

As to `COc1ccc(NC(=O)c2cnon2)cc1`, the half-life at 100 µM in data set [3] was 1.77 h.

`O=C(Nc1ccc(-c2ccccc2)cc1)c1cnon1`: in data set [3], the half-life at 100 µM came out at 1.28 h.

The compound `N#C/C(=N\O)C(=O)Nc1ccc(C(F)(F)F)cc1` came in with a pKa in data set [4] of 4.87. The IC50 in data set [5] was determined as 60 µM.

Regarding `N#C/C(=N\O)C(=O)Nc1cccc(C(F)(F)F)c1`, in data set [4], the pKa was found to be 4.88.

Regarding `N#C/C(=N\O)C(=O)Nc1cc(C(F)(F)F)cc(C(F)(F)F)c1`, the pKa in data set [4] was 4.73.

On to `N#C/C(=N\O)C(=O)Nc1ccc(F)cc1`, for which, in data set [4], the pKa came out at 5.01.

As to `N#C/C(=N\O)C(=O)Nc1cccc(F)c1`, in data set [4], the pKa was determined as 4.92.

As for `N#C/C(=N\O)C(=O)Nc1ccccc1F`, the pKa in data set [4] was determined as 4.87.

`N#C/C(=N\O)C(=O)Nc1cc(F)cc(F)c1` had a pKa in data set [4] of 4.81.

On to `N#C/C(=N\O)C(=O)Nc1ccc([N+](=O)[O-])cc1`, for which, in data set [4], the pKa amounted to 4.61.

In data set [4], `N#C/C(=N\O)C(=O)Nc1ccccc1` displayed a pKa of 5.12.

`Cc1ccc(NC(=O)/C(C#N)=N/O)cc1`: the pKa in data set [4] worked out at 5.07.

Turning to `COc1ccc(NC(=O)/C(C#N)=N/O)cc1`, in data set [4], the pKa is 5.08.

As for `N#C/C(=N\O)C(=O)Nc1ccc(-c2ccccc2)cc1`, the pKa in data set [4] was found to be 5.03.

In data set [5], `N#CC(C(=O)Nc1ccc(C(F)(F)F)cc1)=[N+]([O-])[O-]` gave an IC50 of 17 µM.

Take `N#CC(C(=O)Nc1ccc([N+](=O)[O-])cc1)=[N+]([O-])[O-]`: in data set [5], the IC50 came to 74 µM. This IC50 lies about 4.4-fold higher than the previous one.

In data set [5], `N#CC(C(=O)Nc1ccc(-c2ccccc2)cc1)=[N+]([O-])[O-]` gave an IC50 of 26 µM. Compared with the last compound, the IC50 is about 2.8-fold lower.

`Cc1oncc1C(=O)Nc1ccc(C(F)(F)F)cc1` [LEFLUNOMIDE]: the Stability entry in data set [1] is “Stable”. The same compound returned an IC50 in data set [5] of 1.6 µM. In data set [6], the remaining at 24 h, 100 µM was 80%. Besides, the half-life in data set [2] was found to be 1.17 h. In addition, in data set [3], the half-life at 100 µM is more than 24 h.

A word on the half-life: it is the time needed for the level to fall by half in the phase considered. What is called pKa is the pH at which an ionisable group is half protonated. The term IC50 denotes the point on the concentration scale where inhibition reaches its midpoint. A high value points to a need for much substance.
